Source: ChEMBL document CHEMBL2062523, “Synthesis and evaluation of the quorum sensing inhibitory effect of substituted triazolyldihydrofuranones” (Bioorg Med Chem, 2012)
In brackets after ≈: the same amount, converted by molar mass. Activity calls are given as the source filed them. No cut-off for these calls is given here.

Key:
Assay type in all cases: functional
Pseudomonas aeruginosa [1] = test: Antagonist activity at Pseudomonas aeruginosa QSIS2 LasR-mediated quorum sensing co-expressing SacB1 assessed as inhibition of 3-oxo-C12-HSL-induced luminescence at 0.1 mM after 24 hrs by reporter gene assay
[2] = biological target: T1, Transcriptional activator protein LuxR (Aliivibrio fischeri) (UniProt P12746); test: Agonist activity at Vibrio fischeri LuxR-mediated quorum sensing expressed in Escherichia coli JB523 assessed as GFP expression at 0.1 mM after 24 hrs by reporter gene assay
T1 sequence (whole entry): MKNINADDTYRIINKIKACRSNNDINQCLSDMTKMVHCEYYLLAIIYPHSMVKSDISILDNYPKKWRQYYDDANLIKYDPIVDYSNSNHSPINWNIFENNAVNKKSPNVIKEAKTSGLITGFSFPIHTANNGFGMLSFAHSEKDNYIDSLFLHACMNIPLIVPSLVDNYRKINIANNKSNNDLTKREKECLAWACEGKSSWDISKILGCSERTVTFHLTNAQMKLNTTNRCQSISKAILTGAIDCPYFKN
Outline: (§1)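 E. coli JB523 (pJBA130, luxR-PluxI–GFP) overnight culture diluted to OD590 0.1 in LB with 0.4% NaCl, tetracycline 100 µg/ml final. Compounds 100–1000 µM added without signal; C6-HSL (5 µM) as positive control, water as negative. 24 h at 30 °C; GFP fluorescence ex 485/em 510 nm. Twelve wells per compound, ≥3 repeats.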

Pseudomonas aeruginosa [3] = test: Agonist activity at Pseudomonas aeruginosa QSIS2 LasR-mediated quorum sensing coexpressing SacB1 assessed as […] by reporter gene assay
Pseudomonas aeruginosa [4] = test: Antagonist activity at Pseudomonas aeruginosa QSIS2 LasR-mediated quorum sensing co-expressing SacB1 assessed as inhibition of 3-oxo-C12-HSL-induced luminescence at 0.25 mM […] by reporter gene assay
Pseudomonas aeruginosa [5] = test: Agonist activity at Pseudomonas aeruginosa QSIS2 LasR-mediated quorum sensing co-expressing SacB1 assessed as luminescence at 0.25 mM after 24 hrs by reporter gene assay
Pseudomonas aeruginosa [6] = test: Antibacterial activity against Pseudomonas aeruginosa QSIS2 after 20 hrs by broth microdilution assay; conditions: QSIS2, 20 h
Outline: (§2)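 EUCAST broth microdilution in triplicate, inoculum about 5 × 10^5 CFU/ml. Incubated 20 h at 37 °C, then OD590 read. Compounds from 100 mM DMSO stocks, diluted in water.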

[7] = biological target: T1, Transcriptional activator protein LuxR (Aliivibrio fischeri); test: Antagonist activity at Vibrio fischeri LuxR expressed in Escherichia coli JB523 assessed as inhibition of C6-HSL-induced GFP expression at 0.5 mM after 24 hrs by reporter gene assay
Outline: (§3)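 JB523 GFP biosensor in LB/0.4% NaCl at OD590 0.1 with tetracycline 100 µg/ml final; compounds co-added with C6-HSL (5 µM). Plates kept 24 h at 30 °C, then GFP read at 485/510 nm. Each compound tested in twelve wells, assay repeated at least three times.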

Pseudomonas aeruginosa [8] = test: Antagonist activity at Pseudomonas aeruginosa QSIS2 LasR-mediated quorum sensing co-expressing SacB1 assessed as inhibition of 3-oxo-C12-HSL-induced luminescence at 1 mM […] by reporter gene assay
Pseudomonas aeruginosa [9] = test: Agonist activity at Pseudomonas aeruginosa QSIS2 LasR-mediated quorum sensing co-expressing SacB1 assessed as luminescence at 0.5 mM after 24 hrs by reporter gene assay
[10] = biological target: T1, Transcriptional activator protein LuxR (Aliivibrio fischeri); test: Antagonist activity at Vibrio fischeri LuxR-mediated quorum sensing expressed in Escherichia coli JB523 assessed as inhibition of C6-HSL-induced GFP expression after 24 hrs by reporter gene assay; outline: as §3
Burkholderia cenocepacia = test: Antibacterial activity against Burkholderia cenocepacia LMG16656 after 20 hrs by broth microdilution assay; conditions: LMG16656, 20 h; outline: as §2
[11] = biological target: T1, Transcriptional activator protein LuxR (Aliivibrio fischeri); test: Antagonist activity at Vibrio fischeri LuxR-mediated quorum sensing expressed in Escherichia coli JB523 assessed as inhibition of C6-HSL-induced GFP expression at 1 mM after 24 hrs by reporter gene assay; outline: as §3
Pseudomonas aeruginosa [12] = test: Antibacterial activity against Pseudomonas aeruginosa PAO1 after 20 hrs by broth microdilution assay; conditions: PAO1, 20 h; outline: as §2
[13] = biological target: T1, Transcriptional activator protein LuxR (Aliivibrio fischeri); test: Agonist activity at Vibrio fischeri LuxR-mediated quorum sensing expressed in Escherichia coli JB523 assessed as GFP expression at 0.5 mM after 24 hrs by reporter gene assay; outline: as §1
Escherichia coli = test: Antibacterial activity against Escherichia coli JB523 after 20 hrs by broth microdilution assay; conditions: JB523, 20 h; outline: as §2
Pseudomonas aeruginosa [14] = test: Antagonist activity at Pseudomonas aeruginosa QSIS2 LasR-mediated quorum sensing co-expressing SacB1 assessed as inhibition of 3-oxo-C12-HSL-induced luminescence at 0.5 mM after 24 hrs by reporter gene assay
[15] = biological target: T1, Transcriptional activator protein LuxR (Aliivibrio fischeri); test: Agonist activity at Vibrio fischeri LuxR-mediated quorum sensing expressed in Escherichia coli JB523 assessed as GFP expression at 0.25 mM after 24 hrs by reporter gene assay; outline: as §1
Pseudomonas aeruginosa [16] = test: Agonist activity at Pseudomonas aeruginosa QSIS2 LasR-mediated quorum sensing co-expressing SacB1 assessed as luminescence at 0.1 mM after 24 hrs by reporter gene assay
[17] = biological target: T1, Transcriptional activator protein LuxR (Aliivibrio fischeri); test: Antagonist activity at Vibrio fischeri LuxR-mediated quorum sensing expressed in Escherichia coli JB523 assessed as inhibition of C6-HSL-induced GFP expression at 0.1 mM after 24 hrs by reporter gene assay; outline: as §3
[18] = biological target: T1, Transcriptional activator protein LuxR (Aliivibrio fischeri); test: Agonist activity at Vibrio fischeri LuxR-mediated quorum sensing expressed in Escherichia coli JB523 assessed as GFP expression at 1 mM after 24 hrs by reporter gene assay; outline: as §1
Pseudomonas aeruginosa [19] = test: Agonist activity at Pseudomonas aeruginosa QSIS2 LasR-mediated quorum sensing co-expressing SacB1 assessed as luminescence after 24 hrs by reporter gene assay

Row | Structure (SMILES) | Activity [2] | MIC (Pseudomonas aeruginosa [6]) | inhibition [7] | inhibition [10] | MIC (Burkholderia cenocepacia) | inhibition [11] | MIC (Pseudomonas aeruginosa [12]) | Activity [13] | MIC (Escherichia coli) | Activity [15] | inhibition [17] | Activity [18] | inhibition (Pseudomonas aeruginosa [1]) | Activity (Pseudomonas aeruginosa [3]) | inhibition (Pseudomonas aeruginosa [4]) | Activity (Pseudomonas aeruginosa [5]) | inhibition (Pseudomonas aeruginosa [8]) | Activity (Pseudomonas aeruginosa [9]) | inhibition (Pseudomonas aeruginosa [14]) | Activity (Pseudomonas aeruginosa [16]) | other results
1 | CCCCc1cn(C2CCOC2=O)nn1 (configuration not stated) | inactive | 5 mM (≈ 1050 µg/mL) | 22.5% | Dose-dependent effect | 5 mM (≈ 1050 µg/mL) | 27.9% | 5 mM (≈ 1050 µg/mL) | 11.6% | 5 mM (≈ 1050 µg/mL) | inactive | 12.7% | 17.3% | inactive | inactive | inactive | inactive | inactive | inactive | inactive | inactive | 
2 | CCCCCCc1cn(C2CCOC2=O)nn1 (configuration not stated) | inactive | 5 mM (≈ 1190 µg/mL) | 23.2% | Dose-dependent effect | 5 mM (≈ 1190 µg/mL) | 34.3% | 5 mM (≈ 1190 µg/mL) | 17.5% | 5 mM (≈ 1190 µg/mL) | 10% | 11.6% | 32.7% | inactive | inactive | inactive | inactive | inactive | inactive | inactive | inactive | 

More lines, main results first:

Row | Activity [2] | MIC (Pseudomonas aeruginosa [6]) | inhibition [7] | inhibition [10] | MIC (Burkholderia cenocepacia) | inhibition [11] | MIC (Pseudomonas aeruginosa [12]) | Activity [13] | MIC (Escherichia coli) | Activity [15] | inhibition [17] | Activity [18] | Structure (SMILES) | inhibition (Pseudomonas aeruginosa [1]) | Activity (Pseudomonas aeruginosa [3]) | inhibition (Pseudomonas aeruginosa [4]) | Activity (Pseudomonas aeruginosa [5]) | inhibition (Pseudomonas aeruginosa [8]) | Activity (Pseudomonas aeruginosa [9]) | inhibition (Pseudomonas aeruginosa [14]) | Activity (Pseudomonas aeruginosa [16]) | other results
3 | inactive | 5 mM (≈ 1260 µg/mL) | 34.6% | Dose-dependent effect | 5 mM (≈ 1260 µg/mL) | 39% | 5 mM (≈ 1260 µg/mL) | 12.2% | 5 mM (≈ 1260 µg/mL) | 8% | 13.7% | 17.6% | CCCCCCCc1cn(C2CCOC2=O)nn1 (configuration not stated) | inactive | inactive | inactive | inactive | inactive | inactive | inactive | inactive | 
4 | inactive | 5 mM (≈ 1220 µg/mL) | 29.6% | Dose-dependent effect | 5 mM (≈ 1220 µg/mL) | 34.4% | 5 mM (≈ 1220 µg/mL) | inactive | 5 mM (≈ 1220 µg/mL) | inactive | 6.3% | inactive | O=C1OCCC1n1cc(Cc2ccccc2)nn1 (configuration not stated) | inactive | 67.5% | inactive | 31.1% | 49.9% | 39.7% | inactive | 19.1% | Activity (Pseudomonas aeruginosa [19]): Dose-dependent effect
5 | inactive | 5 mM (≈ 1150 µg/mL) | 24.5% | Dose-dependent effect | 5 mM (≈ 1150 µg/mL) | 26.9% | 5 mM (≈ 1150 µg/mL) | inactive | 10 mM (≈ 2290 µg/mL) | inactive | inactive | 12.8% | O=C1OCCC1n1cc(-c2ccccc2)nn1 (configuration not stated) | inactive | 22.2% | inactive | inactive | inactive | 14.4% | inactive | inactive | Activity (Pseudomonas aeruginosa [19]): Dose-dependent effect
6 | inactive | 5 mM (≈ 1120 µg/mL) | 27.5% | Dose-dependent effect | 5 mM (≈ 1120 µg/mL) | 35.1% | 5 mM (≈ 1120 µg/mL) | 16.3% | 5 mM (≈ 1120 µg/mL) | 5.7% | 9% | 25.9% | CCCCCc1cn(C2CCOC2=O)nn1 (configuration not stated) | inactive | inactive | inactive | inactive | inactive | inactive | inactive | inactive | 
